In ChEMBL document CHEMBL2417486, “Exploring natural product chemistry and biology with multicomponent reactions. 5. Discovery of a novel tubulin-targeting scaffold derived from the rigidin family of marine alkaloids” (J Med Chem, 2013):
≈ marks a conversion by molar mass, not a printed value. Calls of active or inactive are those of the source. The rule behind the calls is not given here.

Assays:
B16-F10 = assay: Growth inhibition of mouse B16F10 cells after 48 hrs by MTT assay; assay type: functional; conditions: B16-F10, 48 h
A549 = assay: Growth inhibition of human A549 cells after 48 hrs by MTT assay; assay type: functional; conditions: A549, 48 h
MCF7 = assay: Growth inhibition of human MCF7 cells after 48 hrs by MTT assay; assay type: functional; conditions: MCF7, 48 h
In short: (§1)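 Cells seeded at 4 × 10^3 per well, grown 24 h, then treated 48 h at 0.004–100 µM from 100 or 25 mM DMSO stocks. Controls were 0.1% DMSO and phenyl arsine oxide. MTT (5 mg/mL) added for 2 h, formazan dissolved in DMSO, A490 read. […] HeLa/MCF-7 in DMEM, MES-SA lines in RPMI-1640, all with 10% FBS.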

[1] = Growth inhibition of human UM-SCC-10A cells after 48 hrs by MTT assay; assay type: functional; conditions: UMSCC-10A
HeLa [2] = assay: Growth inhibition of human HeLa cells after 48 hrs by MTT assay; assay type: functional; in short: as §1
HeLa [3] = assay: Cell cycle arrest in human HeLa cells assessed as accumulation at G2/M phase at 1 uM after 32 hrs using Vybrant Orange staining by flow cytometry relative to control; assay type: functional, cell-based
In short: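 HeLa cells at 70–80% confluence were seeded at 2 × 10^5 per well in DMEM/10% FBS with penicillin G and streptomycin, left to adhere overnight, then treated at 1 µM for 32 h (0.1% DMSO control). Washed, trypsinized, stained 30 min at 37 °C with 10 µM Vybrant Orange in medium, then analysed by flow cytometry for DNA content.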

[4] = Growth inhibition of human Hs683 cells after 48 hrs by MTT assay; assay type: functional; conditions: Hs 683, 48 h
SK-MEL-28 = assay: Growth inhibition of human SK-MEL-28 cells after 48 hrs by MTT assay; assay type: functional; conditions: SK-MEL-28, 48 h
[5] = Aqueous solubility of the compound by spectrophotometric analysis; assay type: physicochemical
In short: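 Compound dispersed in ultrapure water at >0.5 mg/mL; supernatant centrifuged repeatedly until no pellet remained, then diluted 1:2 (solution:DMSO). Concentration read from absorbance at peak 335–336 nm against a calibration line made in 1:2 water/DMSO, and corrected for the DMSO dilution.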

[6] = Growth inhibition of human UM-SCC-10B cells after 48 hrs by MTT assay; assay type: functional
[7] = Growth inhibition of human UM-SCC-22A cells after 48 hrs by MTT assay; assay type: functional
[8] = Growth inhibition of human U373 cells after 48 hrs by MTT assay; assay type: functional, U-373MG ATCC; conditions: U373 MG
UMSCC22B = assay: Growth inhibition of human UM-SCC-22B cells after 48 hrs by MTT assay; assay type: functional
[9] = molecular target: T1, Tubulin beta (Homo sapiens) (UniProt P68371+Q9H4B7+Q13509+P04350+Q3ZCM7+P07437+Q13885+Q9BVA1+Q9BUF5+A6NNZ2); assay: Inhibition of [3H] radiolabelled colchicine binding to tubulin beta (unknown origin) at 5 uM by DEAE-cellulose filter method; assay type: protein assay
HeLa [10] = assay: Antimitotic activity in human HeLa cells assessed as disruption of mitotic microtubule organization at 10 to 100 nM after 3 hrs by Hoechst 33342 staining based inverted microscopic analysis; assay type: functional, cell-based
In short: (§2)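 HeLa cells grown in EMEM with 10% FBS, sodium pyruvate and sodium bicarbonate; treated 3 h with compound (DMSO stock prediluted in medium) or 0.1% DMSO carrier. Fixed in methanol at -20°C for 30 min, blocked in 3% BSA/PBS 1 h, mouse anti-tubulin plus rabbit anti-pericentrin overnight at 4 °C, Alexafluor secondaries, Hoechst 33342 for DNA; epifluorescence imaging with Apotome.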

[11] = molecular target: T1, Tubulin beta (Homo sapiens); assay: Inhibition of [3H] radiolabelled colchicine binding to tubulin beta (unknown origin) at 1 uM by DEAE-cellulose filter method; assay type: protein assay
[12] = Growth inhibition of human MES-SA cells after 48 hrs by MTT assay; assay type: functional; in short: as §1
HeLa [13] = assay: Antimitotic activity in human HeLa cells assessed as interphase microtubule organization at 1 to 10 nM after 3 hrs by Hoechst 33342 staining based inverted microscopic analysis; assay type: functional, cell-based; in short: as §2
HeLa [14] = assay: Antimitotic activity in human HeLa cells assessed as mitotic microtubule organization at 1 to 10 nM after 3 hrs by Hoechst 33342 staining based inverted microscopic analysis; assay type: functional, cell-based; in short: as §2
[15] = Inhibition of bovine brain tubulin polymerization preincubated for 15 mins followed by GTP addition measured after 20 mins by turbidimetric analysis; design: species or system Bos taurus
In short: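 Bovine brain tubulin at 10 µM (1.0 mg/mL) in 0.8 M monosodium glutamate (pH 6.6 in 2 M stock) was preincubated with varying compound concentrations for 15 min at 30 °C, then cooled to 0 °C. After addition of 0.4 mM GTP, samples were warmed to 30 °C and assembly followed by turbidity at 350 nm.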

HeLa [16] = assay: Antimitotic activity in human HeLa cells assessed as disruption of interphase microtubule organization at 10 to 100 nM after 3 hrs by Hoechst 33342 staining based inverted microscopic analysis; assay type: functional, cell-based; in short: as §2
HeLa [17] = assay: Antimitotic activity in human HeLa cells assessed as effect on spindle length at 1 to 10 nM after 3 hrs by Hoechst 33342 staining based inverted microscopic analysis; assay type: functional, cell-based; in short: as §2
[18] = Growth inhibition of human doxorubicin-resistant MES-SA/Dx5 cells after 48 hrs by MTT assay; assay type: functional; conditions: MES-SA/Dx5, 48 h
In short: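 Cells seeded at 4 × 10^3 per well, grown 24 h, then treated 48 h at 0.004–100 µM from 100 or 25 mM DMSO stocks. Controls were 0.1% DMSO and phenyl arsine oxide. MTT (5 mg/mL) added for 2 h, formazan dissolved in DMSO, A490 read.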

SMILES | GI50 (B16-F10) [nM] | GI50 (A549) [nM] | GI50 (MCF7) [nM] | GI50 [1] [nM] | GI50 (HeLa [2]) [nM] | Activity (HeLa [3]) | GI50 [4] [nM] | GI50 (SK-MEL-28) [nM] | solubility [5] [µM] | GI50 [6] [nM] | GI50 [7] [nM] | GI50 [8] [nM] | GI50 (UMSCC22B) [nM] | inhibition [9] [%] | Activity (HeLa [10]) | GI50 [12] [nM] | Activity (HeLa [13]) | Activity (HeLa [14]) | IC50 [15] [nM] | Activity (HeLa [16]) | other results
O=C(c1ccccc1)c1[nH]c2[nH]cnc(=O)c2c1-c1cncc(Br)c1 | 40 | 20 | 87 | 90 | 80 | Active | 20 | 20 | 30 (≈ 11.9 µg/mL) | 130 | 120 | 30 | 20 |  |  |  |  |  |  |  | 
O=C(c1ccccc1)c1[nH]c2[nH]cnc(=O)c2c1-c1ccccc1 | 20 | 10 | 40 |  | 35 |  | 10 | < 10 | 10 (≈ 3.15 µg/mL) |  |  | < 10 |  | 88 | Active | 30 | inactive | inactive | 1200 | Active | inhibition [11]: 58%; Activity (HeLa [17]): inactive; GI50 [18]: 70 nM
O=C(c1ccccc1)c1[nH]c2[nH]cnc(=O)c2c1-c1cc(Br)cc(Br)c1 | 50 | 30 | 95 | 90 | 95 | Active | 20 | 20 | 40 (≈ 18.9 µg/mL) | 100 | 110 | 30 | 20 | 71 | Active | 81 | inactive | inactive | 1600 | Active | Activity (HeLa [17]): inactive; GI50 [18]: 394 nM
